Data on 5 compounds can be found in ChEMBL document CHEMBL1671663, “In vivo characterization of the peptide deformylase inhibitor LBM415 in murine infection models” (Antimicrob Agents Chemother, 2009).

≈ marks a conversion by molar mass, not a printed value.

What all share (assay type): functional
Assay [1] relates to Staphylococcus aureus. Description: Antimicrobial activity against methicillin-susceptible Staphylococcus aureus ATCC 13709 by broth microdilution method. An outline of the steps:
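MIC by broth microdilution following CLSI guidelines.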
In general terms: Dilution methods test growth across graded concentrations, often in twofold steps.

The test system of assay [2] is Staphylococcus aureus. Description: Antimicrobial activity against methicillin-resistant Staphylococcus aureus NB01021 by broth microdilution method. The essentials:
(§1)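 MICs determined by broth microdilution following CLSI guidelines. Inocula came from overnight Mueller-Hinton broth (ATCC 49951, NB01021) or overnight Trypticase soy agar culture (ATCC 6301). ATCC 6303 and ATCC 700677 came from a 5-h log culture in Todd-Hewitt broth–30% horse serum.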

The test system of assay [3] is Streptococcus pneumoniae. The assay can be described thus: Antimicrobial activity against multiple drug-resistant Streptococcus pneumoniae ATCC 700677 by broth microdilution method. The essentials:
as §1

Assay [4] deals with Streptococcus pneumoniae. Description: Antimicrobial activity against Streptococcus pneumoniae ATCC 6303 infected in po dosed BALB/c mouse pneumonia model assessed as complete eradication of bacteria administered twice daily 3 days starting 16 hrs post infection. The note with it: Streptococcus pneumoniae, ATCC 6303, po. The essentials: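 Anesthetized (ketamine/xylazine) female BALB/c mice (19 to 22 g) inoculated intranasally with 50 µl log-phase culture (1.4 × 10^5 CFU/mouse). Oral treatment, six mice per group, at 16, 27, 40, 51, 64 and 75 h postinfection; vehicle controls. Lungs harvested one day after last dose, homogenized, plated; log10 CFU/lung. Deaths assigned 9 log10 CFU/lung; Kruskal-Wallis with Dunn's test versus control.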

Assay [5] has as its system Streptococcus pneumoniae. The assay can be described thus: Antimicrobial activity against Streptococcus pneumoniae ATCC 6301 by broth microdilution method. The essentials: as §1
For assay [6], the system named is Staphylococcus aureus. Description: Antimicrobial activity against methicillin-susceptible Staphylococcus aureus ATCC 49951 by broth microdilution method. An outline of the steps: as §1
For assay [7], the system named is Streptococcus pneumoniae. The assay can be described thus: Antimicrobial activity against Streptococcus pneumoniae ATCC 6303 by broth microdilution method. The essentials:
as §1

In assay [8] the test system is Staphylococcus aureus. The assay can be described thus: Antimicrobial activity against methicillin-resistant Staphylococcus aureus NB01021 infected in sc dosed BALB/c mouse administered 0, 4, 23 hrs post infection. The essentials: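 Female BALB/c mice (19–23 g) infected intraperitoneally with MRSA NB01021 in 5% hog gastric mucin, 2.1 × 10^7 to 2.8 × 10^7 CFU/mouse (0.3 ml), 10–100× minimal lethal dose. Three dose levels, groups of 5–6; vehicle controls. Treatment 0, 4 and 23 h post-infection. Observed 8 days; ED50 with 95% CI by probit analysis of day-8 survival.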

In assay [9] the test system is Streptococcus pneumoniae. The assay can be described thus: Antimicrobial activity against multiple drug resistant Streptococcus pneumoniae ATCC 700677 infected in po dosed BALB/c mouse administered twice daily for 3 days. The note with it: ATCC 700677, po, 72 h. An outline of the steps: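 Female BALB/c mice (19–23 g) infected intraperitoneally with ATCC 700677 from a 5-h Todd-Hewitt–30% horse serum log culture, suspended in 5% hog mucin, 1.5 × 10^7 to 2 × 10^7 CFU/mouse. Groups of 5–6, typically three dose levels; vehicle controls. Dosed 1, 5, 17, 27, 42, 51 h post-infection. ED50 from day-8 survival by probit analysis, with 95% CI.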

Assay [10] deals with Staphylococcus aureus. Description: Antimicrobial activity against methicillin susceptible Staphylococcus aureus ATCC 49951 infected in sc dosed NMRI mouse treated 1 and 5 hrs post infection. Conditions: ATCC 49951, sc. The essentials: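 Intraperitoneal infection (0.3 ml/mouse, 10 to 100 times minimal lethal dose) with inoculum in 0.86% NaCl; ATCC 49951 grown overnight in Mueller-Hinton broth (1.7 × 10^7 to 2.2 × 10^7 CFU/mouse), ATCC 13709 in tryptic soy broth (7.3 × 10^7 to 2 × 10^8 CFU/mouse). Groups of 5 to 6 mice, typically three doses, treated 1 and 5 h postinfection; vehicle controls. ED50 by probit analysis of day-8 survival.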

For assay [11], the system named is Staphylococcus aureus. Description: Antimicrobial activity against methicillin susceptible Staphylococcus aureus ATCC 13709 infected in sc dosed NMRI mouse treated 1 and 5 hrs post infection. Conditions: ATCC 13709, sc. The essentials:
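Systemic infection: ATCC 13709 grown overnight in tryptic soy broth and suspended in 0.86% NaCl. Given intraperitoneally at 7.3 × 10^7 to 2 × 10^8 CFU/mouse, 10–100× the minimal lethal dose, 0.3 ml/mouse. Groups of 5–6 mice, typically three dose levels; controls got vehicle. Dosed 1 and 5 h post-infection. Survival followed 8 days; ED50 (protection of 50%) with 95% CI by probit analysis of day-8 survival.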

The MIC is the lowest concentration that inhibits growth of the organism. A higher MIC goes with a need for much substance. By ED50 is commonly meant the dose at which the effect has come halfway, by size or by number of responders. For the compound `COc1c(N2C[C@@H]3CCCN[C@@H]3C2)c(F)cc2c(=O)c(C(=O)O)cn(C3CC3)c12` [MOXIFLOXACIN], the MIC in the assay on Staphylococcus aureus [1] was ≤ 0.03 µg/mL; against Staphylococcus aureus [2] it was 1 µg/mL (≈ 2.49 µM); in the assay on Streptococcus pneumoniae [3], ≤ 0.06 µg/mL; with Streptococcus pneumoniae [5], 0.5 µg/mL (≈ 1.25 µM); against Staphylococcus aureus [6], 0.06 µg/mL (≈ 0.149 µM); in the assay on Streptococcus pneumoniae [7], 0.5 µg/mL (≈ 1.25 µM). Besides, in the assay with Streptococcus pneumoniae [4], the ED50 was found to be 14.3 mg/kg.

Regarding `CC1(C)S[C@@H]2[C@H](NC(=O)Cc3ccccc3)C(=O)N2[C@H]1C(=O)O` [PENICILLIN G], the MIC was ≤ 0.125 µg/mL in the assay on Staphylococcus aureus [1]; 64 µg/mL (≈ 191 µM) against Staphylococcus aureus [2]; 32 µg/mL (≈ 95.7 µM) against Streptococcus pneumoniae [3]; 0.03 µg/mL (≈ 0.0897 µM) in the assay with Streptococcus pneumoniae [5]; ≤ 0.125 µg/mL against Staphylococcus aureus [6]; 0.06 µg/mL (≈ 0.179 µM) in the assay with Streptococcus pneumoniae [7]. The ED50 with Staphylococcus aureus [8] was > 135 mg/kg.

For `CC1(C)S[C@@H]2[C@H](NC(=O)COc3ccccc3)C(=O)N2[C@H]1C(=O)O` [PENICILLIN V], the ED50 with Streptococcus pneumoniae [9] was > 60 mg/kg.

Consider `CC[C@H]1OC(=O)[C@H](C)C(=O)[C@H](C)[C@@H](O[C@@H]2O[C@H](C)C[C@H](N(C)C)[C@H]2O)[C@](C)(OC)C[C@@H](C)C(=O)[C@H](C)[C@H]2N(CCCCn3cnc(-c4cccnc4)c3)C(=O)O[C@]12C` [TELITHROMYCIN], for which the MIC against Staphylococcus aureus [1] is ≤ 0.125 µg/mL; in the assay on Staphylococcus aureus [2], > 64 µg/mL; in the assay on Streptococcus pneumoniae [3], ≤ 0.25 µg/mL; with Streptococcus pneumoniae [5], ≤ 0.125 µg/mL; with Staphylococcus aureus [6], 0.25 µg/mL (≈ 0.308 µM); with Streptococcus pneumoniae [7], ≤ 0.125 µg/mL. It took a dose of 13.2 mg/kg to reach the 50% effect level in the assay on Streptococcus pneumoniae [9] (ED50).

With `CN[C@H](CC(C)C)C(=O)N[C@H]1C(=O)N[C@@H](CC(N)=O)C(=O)N[C@H]2C(=O)N[C@H]3C(=O)N[C@H](C(=O)N[C@H](C(=O)O)c4cc(O)cc(O)c4-c4cc3ccc4O)[C@H](O)c3ccc(c(Cl)c3)Oc3cc2cc(c3O[C@@H]2O[C@H](CO)[C@@H](O)[C@H](O)[C@H]2O[C@H]2C[C@](C)(N)[C@H](O)[C@H](C)O2)Oc2ccc(cc2Cl)[C@H]1O` [VANCOMYCIN], the results for the ED50 in the assay with Staphylococcus aureus [10], in the assay on Staphylococcus aureus [8] and in the assay with Staphylococcus aureus [11] were 1.5 mg/kg, 2.5 mg/kg and 2.8 mg/kg, respectively. Moreover, the MIC against Streptococcus pneumoniae [3] was ≤ 0.125 µg/mL; in the assay with Streptococcus pneumoniae [5], 0.5 µg/mL (≈ 0.345 µM); against Streptococcus pneumoniae [7], 0.5 µg/mL (≈ 0.345 µM).
